Source: PubChem BioAssay
Sampled rows, rich in hits. Any-hit rate of the full collection: about 9.6%.
TNAP inh hiacc: human TNAP enzyme inhibitors, primary screen, biochemical, luminescent, high phosphate acceptor level, uHTS. Alkaline phosphatase, tissue-nonspecific isozyme (Homo sapiens), P05186. inhibition, % at 20 µM. 0.03% of 200,000 active. purified TNAP, CDP-star luminescence, 1 M DEA;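 active = over 50% inhibition of tissue-nonspecific alkaline phosphatase at 20 µM in the single-dose screen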;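 also: plate controls were DMSO wells for no effect and EDTA-quenched wells as full inhibition for full effect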
Target sequence (P05186 whole entry, looked up): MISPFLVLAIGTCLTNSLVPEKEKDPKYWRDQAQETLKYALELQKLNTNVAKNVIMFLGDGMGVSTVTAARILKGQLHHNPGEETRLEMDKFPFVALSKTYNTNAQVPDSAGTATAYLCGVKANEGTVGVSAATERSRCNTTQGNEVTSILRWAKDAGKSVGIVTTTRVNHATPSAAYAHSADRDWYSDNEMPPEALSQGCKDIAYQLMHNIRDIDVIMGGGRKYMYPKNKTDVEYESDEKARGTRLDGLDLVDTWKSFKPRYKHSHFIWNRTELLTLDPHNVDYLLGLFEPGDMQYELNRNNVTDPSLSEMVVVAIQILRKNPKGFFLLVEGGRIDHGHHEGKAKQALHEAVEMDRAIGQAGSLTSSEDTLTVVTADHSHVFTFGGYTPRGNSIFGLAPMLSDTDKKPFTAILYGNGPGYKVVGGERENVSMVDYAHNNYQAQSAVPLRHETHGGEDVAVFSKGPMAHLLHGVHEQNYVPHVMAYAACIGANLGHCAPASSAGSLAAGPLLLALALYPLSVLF
HCT116 PTEN-null: growth suppression of PTEN-null HCT116, primary screen, cell-based, CellTiter-Glo; 1.2% of 140,000 active; HCT116 PTEN-null viability, 60 h; active compounds read low; viability, % at 10 µM;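 active = viability at or below a set limit, 4 SD under the median of all tested compounds, cut at about 3.7% in these data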;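 also: PTEN knockout HCT116 line with beta catenin targeted HCT116 as companion control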
TNAP inh no acc: human TNAP enzyme inhibitors, primary screen, biochemical, luminescent, no phosphate acceptor, uHTS; inhibition, % at 20 µM; AID 1012, 2008; 0.26% of 200,000 active; purified TNAP, CDP-star luminescence, 30 min; Alkaline phosphatase, tissue-nonspecific isozyme (Homo sapiens), P05186;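 active = tissue-nonspecific alkaline phosphatase inhibition above about 50% at 20 µM in the single-dose screen, limit read from the data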;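 also: 0% = DMSO negative control and 100% = EDTA positive control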
L major viab: Leishmania major promastigote growth inhibition, primary screen; Leishmania major promastigotes, resazurin fluorescence viability; inhibition, % at 10 µM; 9% of 200,000 active; AID 1063, 2008; in the data active = inhibition above about 50%;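 also: promastigotes grown with compound for 44 hours at 28 °C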
TNAP act hi DEA: TNAP activators at high phosphate acceptor level, primary screen, biochemical, luminescence, uHTS; Alkaline phosphatase, tissue-nonspecific isozyme (Homo sapiens), P05186; purified TNAP, CDP-star luminescence, 1 M DEA, 30 min; active compounds read high; 0 = EDTA background, 1 = DMSO-only activity; activation factor at 20 µM; 200,000 tested, under 10 active;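 active = activation factor at least 2 at 20 µM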
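Measured by: Luminescent substrate turnover signal | Test system: Human TNAP | Input: TNAP 1/800 final | Dosing: 20 µM single point | Schedule: 30 min, room temperature | Controls: EDTA wells as negative control, DMSO wells as positive control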
bCat KO growth: primary screen for growth suppressors in beta-catenin knockout HCT116 cells (colon tumor, human); HCT116 beta-catenin knockout viability, CellTiter-Glo, 60 h; active compounds read low; viability, % at 10 µM; 1.5% of 140,000 active;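 active = viability at or under a set limit, the compound median less 4 SD, cut at about 6% in these data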;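 also: 0% = Hyamine 1622 control at 20 µM and 100% = untreated cell control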
Starred values were filed as active, the others as inactive; . = not tested or not shown.

SMILES	TNAP inh hiacc	HCT116 PTEN-null	TNAP inh no acc	L major viab	TNAP act hi DEA	bCat KO growth
CC(C)CN=C(NS(=O)(=O)c1ccccc1)C(Cl)(Cl)Cl	-1	4	-20	90*	1	4.7*
CC(C)(C)NC(=O)Cn1c(=O)c(=O)n(Cc2ccccc2)c2ccc(Cl)cc21	12	99	-10	58*	0.9	95
CC(C)CNC(=O)c1cccc(NC(=O)C(C)C)c1	16	.	-10	-5	0.8	.
O=C(NCC1CCCN(Cc2cccc(OCCO)c2)C1)c1ccc(F)cc1 (stereo unspecified)	-2	.	-10	-1	1	.
CC1CC(C)(C)NC(=S)N1CCCC(=O)NCc1ccccc1 (stereo unspecified)	-4	.	-2	7	1	.
CC1=CC(=NOC(=O)c2cccc([N+](=O)[O-])c2)C=C(C)C1=O	-3	27	-1	100*	1	9
COc1ccc(C(C)=O)cc1CN1CCCCC1	0	89	4	-2	1	82
Nc1c(C(=O)Nc2ccc(S(=O)(=O)N3CCCC3)cc2)sc2nc3ccc(OC(F)(F)F)cc3cc12	11	9	-1	49	0.9	14
Cc1ccc(N(CC(=O)NC(C)(C)C)C(=O)CS(=O)CC(=O)Nc2ccc3c(c2)OCO3)cc1 (stereo unspecified)	-2	.	-5	-6	1	.
O=C(O)C1=C(OCc2ccccc2)C(=O)NCC1	-2	.	0	-5	1	.
O=C(NC(NCc1cccnc1)C(Cl)(Cl)Cl)c1cccc2ccccc12 (stereo unspecified)	0	66	-10	84*	1	65
CC(NC(=S)Nc1ccc(F)cc1)C(c1cccs1)N1CCOCC1 (stereo unspecified)	-6	.	-7	8	1.1	.
CN1CCN(c2ccc([N+](=O)[O-])cc2C(=O)c2ccccc2)CC1	8	58	24	56*	0.9	63
CCC(c1nnc(SCC(=O)Nc2cccnc2Cl)n1-c1ccccc1)N(C)C (stereo unspecified)	2	.	-2	-2	1	.
Cn1nc(-c2ccc(Cl)cc2)c2cc(C(=O)N3CCN(C(=O)c4ccco4)CC3)sc21	-8	65	13	19	1.1	73
CC(C)Oc1cccc(C(=O)C2CCCN(C(=O)c3ccnn3C)C2)c1 (stereo unspecified)	-1	.	-7	-6	1	.
Cc1ccc(OCC(=O)Nc2ccc3c(c2)OCCO3)cc1C	-1	.	-208	1	1	.
Cc1nc2ccccc2c(=O)n1/N=C/c1cccs1	-1	.	6	3	1	.
O=C(CN1C(=O)c2cccc3cccc1c23)Nc1ccccc1C(=O)NCc1ccco1	.	71	.	82*	.	79
O=C(/C=C/c1ccccc1)c1ccccc1	-1	2.0*	-8	17	1	2.1*
Cc1cc(C)cc(-n2c(C)cc(C(=O)CSc3nnnn3C)c2C)c1	-6	85	-22	91*	1.1	84
O=S(=O)(c1ccc2nc(COc3ccc(Cl)cc3Cl)[nH]c2c1)N1CCOCC1	-4	71	-12	19	1	79
CCOC(=O)C1CCCN(C(=O)c2ccc(Cl)c(S(=O)(=O)N3CCCCCC3)c2)C1 (stereo unspecified)	3	.	-2	0	1	.
Cc1ccc(/C=N/NC(=O)CCCOc2ccc(Cl)cc2Cl)cc1[N+](=O)[O-]	-1	97	5	14	1	96
NC(=O)CC1C(=O)N(c2ccc(F)cc2)C(=O)N1NC(=O)CCc1ccccc1 (stereo unspecified)	0	.	-6	3	1	.
SMILES	TNAP inh hiacc	HCT116 PTEN-null	TNAP inh no acc	L major viab	TNAP act hi DEA	bCat KO growth
Cc1cc(C(=O)COC(=O)C2=NNC(=O)CC2)c(C)n1-c1ccc(OC(F)F)cc1	-2	85	-14	-6	1	87
COc1ccc(CNC(=S)Nc2ccc(F)c(Cl)c2)cc1	-7	.	-5	5	1.1	.
CCN(c1cccc(C)c1)S(=O)(=O)c1ccc2c(c1)CCN2C(C)=O	-2	35	-6	94*	1	40
CCCN(CCC)C(=O)C1CC(=O)OC12CCCCC2 (stereo unspecified)	-5	.	-8	-1	1	.
COc1ccccc1C(=O)NC(=S)/C=C1/N(C)c2ccccc2C1(C)C	18	28	32	78*	0.8	31
Cc1c(Cl)cccc1NC(=S)/C(=C(\[O-])c1ccc(Cl)s1)[n+]1ccccc1	5	91	20	64*	0.9	84
COc1ccc2c(c1)CCc1c-2n[nH]c1C(=O)O	-3	91	86*	13	1	89
COc1cc(CN2CCN(c3cccc(Cl)c3)CC2)cc(OC)c1OC	2	27	1	88*	1	32
NS(=O)(=O)c1ccc(CNC(=O)Cc2ccccc2F)cc1	3	.	-9	-9	1	.
CCN(CC(=O)NC(c1ccccc1)c1ccccc1)Cc1nc2ccccc2c(=O)[nH]1	-15	84	-65	54*	1.2	80
Cc1cnc(C(=O)OCC(=O)N(Cc2ccccc2)C(C)C)cn1	-2	.	-9	-2	1	.
CN(C)C(CNC(=O)CNC(=O)c1ccc(Br)cc1)c1ccccc1 (stereo unspecified)	-6	.	-12	-1	1.1	.
Cc1cc(N2CCN(Cc3nc(-c4ccc(F)cc4)oc3C)CC2)cc(C)n1	-6	.	-7	93*	1.1	.
CC(=O)N1CCc2cc(N=NC3=C(O)CC(C)(C)CC3=O)ccc21	23	.	14	-3	0.8	.
COc1ccc(C(=O)C[n+]2ccc3c(c2)nc(-c2ccccc2)n3C)cc1	-1	82	-9	68*	1	84
Cc1ccc(Cl)c2c1=NC(=O)C=2c1[nH]c(=S)[nH]c1O	30	.	38	-6	0.7	.
O=C(/C=C/c1cccc(OCc2ccccc2)c1)c1cccnc1	-1	0.7*	3	100*	1	2.7*
CCOC(=O)C[N+]1(C)CCN(C(C)=O)CC1	-4	.	-4	6	1	.
COc1ccc(C(=O)C[n+]2ccc3c(c2)nc(-c2ccc(OC)cc2OC)n3C)cc1	-6	62	-7	87*	1.1	18
CCOC(=O)c1ccc(NC(=O)Nc2ccc(F)cc2)cc1	-7	45	-14	96*	1.1	63
CC(=O)c1cc(Cl)ccc1OC(=O)c1ccco1	-2	101	-4	-6	1	106
